Square brackets hold non-standard residues; d marks the D form. Peptide text beside a SMILES is read from it. * marks the point of attachment. Cbz = O=C(OCc1ccccc1)*; βAla = NCCC(=O)O

The target in assay [1] is recombinant human 6His-tagged-Pin1 (Homo sapiens, UniProt Q13526). Put plainly: Direct-binding assay. An outline of the steps:
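Label-free optical biosensor assay. His6-Pin1 was expressed in E. coli BL21(DE3), purified, and immobilised at 150 µg/mL in 20 mM sodium acetate pH 5.5 overnight at 4 °C. Equilibrated 4 h in PBS, 0.5% DMSO, pH 7.4, then baseline read. Peptides were serially diluted to twelve concentrations from 500 µM final and read over 1 h. KD came from last-baseline-to-maximum signal, mean ± S.D. of three independent experiments.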

Assay [2] has as its system cancer cell lines (A549, HCT116, MCF7, LNCaP). Put plainly: MTT anti-proliferative assay, R8 peptides, cancer cell lines. The assay is classed as cell-based, human. The settings on record: 10 μM, after 24 h, effect persisted up to 48 h; all cancer cells tested. The procedure, abridged: (§1)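 MTT viability. A549, HCT116, MCF7 and AC16 were grown in DMEM; LNCaP in RPMI 1640. Both media had 10% FBS, penicillin/streptomycin, amphotericin-B and 2 mM L-glutamine. Cells seeded at 3×10⁴/well, treated in triplicate at 10 µM for 24 and 48 h. MTT 0.5 mg/mL for 3 h, formazan dissolved in DMSO, absorbance read at 570 nm. Expressed as % of untreated control, mean ± S.D. of three independent experiments.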

Assay [3] relates to AC16 non-tumor cells. Kind of assay: MTT anti-proliferative assay, R8 peptides, AC16. The assay is classed as cell-based, human. The settings on record: 10 μM, 24 h and 48 h. An outline of the steps:
as §1
On the technique in general: Tetrazolium dyes change colour on reduction, which living cells bring about.

For assay [4], the system named is HCT116 cells. Kind of assay: MTT anti-proliferative assay, HCT116. The assay is classed as cell-based, human. The following applies: 10 μM, 24 h. The procedure, abridged: as §1
For assay [5], the system named is HCT116 cells. Kind of assay: Cell cycle analysis by flow cytometry. The assay is classed as cell-based, human. The settings on record: 10 μM, 48 h. The procedure, abridged: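 HCT116 cells plated at 2×10⁵ cells/mL in triplicate and treated at 10 µM for 48 h. Harvested in PBS, spun at 1200 rpm for 5 min, then resuspended in hypotonic buffer (1×PBS, 0.1% sodium citrate, 0.1% NP-40, RNase A, […]). Held 30 min at RT in the dark, then run on flow cytometry with SSC-A/FSC-A gating and PI-A intensity.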
On the technique in general: A flow cytometer gives signals particle by particle.

Assay [6] addresses NIMA interacting protein 1 (Pin1) (human) (UniProt Q13526). Kind of assay: Corning Epic label-free optical biosensor.
In assay [7] the target is parvulin-14 (Par14), also known as Pin4 (human) (UniProt Q9Y237). Kind of assay: Corning Epic label-free optical biosensor.
parvulin-14 (Par14), also known as Pin4 (human), sequence (Q9Y237 whole entry): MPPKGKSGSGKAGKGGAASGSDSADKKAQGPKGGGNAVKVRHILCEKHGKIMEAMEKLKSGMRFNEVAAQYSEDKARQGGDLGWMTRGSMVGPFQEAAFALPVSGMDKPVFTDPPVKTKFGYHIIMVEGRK
Assay [8] addresses recombinant human 6His-tagged-Pin4 (Homo sapiens, UniProt Q9Y237). Kind of assay: Direct-binding assay.

NIMA interacting protein 1 (Pin1) (human), sequence (Q13526 whole entry): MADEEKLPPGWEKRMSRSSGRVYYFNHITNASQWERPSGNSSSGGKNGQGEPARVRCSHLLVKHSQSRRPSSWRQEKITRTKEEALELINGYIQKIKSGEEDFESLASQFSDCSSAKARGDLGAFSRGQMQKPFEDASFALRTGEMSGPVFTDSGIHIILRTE
recombinant human 6His-tagged-Pin1, sequence (Q13526 whole entry): as above
recombinant human 6His-tagged-Pin4, sequence (Q9Y237 whole entry): as the sequence (Q9Y237 whole entry) above

Regarding `COC(=O)[C@H](Cc1ccccc1)NC(=O)[C@@H]1CCCN1C(=O)[C@H](CCCNC(=N)NS(=O)(=O)c1c(C)cc(OC)c(C)c1C)NC(=O)[C@H](C)NC(C)=O` [5 c, Methyl N^2‐(acetyl‐L‐alanyl)‐N^ω‐((4‐methoxy‐2,3,6‐trimethylphenyl)sulfonyl)‐L‐arginyl‐L‐prolyl‐L‐phenylalaninate], the “binding to Pin1 (in words)” value in assay [1] is reported as “very little or no binding affinity”.
On to `COC(=O)[C@H](Cc1ccccc1)NC(=O)[C@@H]1CCCN1C(=O)[C@H](CCCCNC(=O)OCc1ccccc1)NC(=O)[C@H](C)NC(=O)CCNC(=O)[C@H](CCCNC(=N)N)NC(=O)[C@H](CCCNC(=N)N)NC(=O)[C@H](CCCNC(=N)N)NC(=O)[C@H](CCCNC(=N)N)NC(=O)[C@H](CCCNC(=N)N)NC(=O)[C@H](CCCNC(=N)N)NC(=O)[C@H](CCCNC(=N)N)NC(=O)[C@@H](N)CCCNC(=N)N` [R8–5 i] (H-RRRRRRRR[βAla]AK(Cbz)PF-OMe; N-terminus assumed), for which the figures for the “reduction of cell proliferation” value in assay [2] and in assay [4] were 50–60% and about 60%, respectively. The “binding to Pin1 (in words)” value in assay [1] is reported as “does not reach saturation”. For the same molecule, in assay [3], the anti-proliferative activity result is given as “less than 20%”. Also, in assay [5], the “cells within G1 phase” value was 66.4%.
In the case of `COC(=O)[C@H](Cc1ccccc1)NC(=O)[C@@H]1CCCN1C(=O)[C@H](Cc1c[nH]cn1)NC(=O)[C@H](C)NC(=O)CCNC(=O)[C@H](CCCNC(=N)N)NC(=O)[C@H](CCCNC(=N)N)NC(=O)[C@H](CCCNC(=N)N)NC(=O)[C@H](CCCNC(=N)N)NC(=O)[C@H](CCCNC(=N)N)NC(=O)[C@H](CCCNC(=N)N)NC(=O)[C@H](CCCNC(=N)N)NC(=O)[C@@H](N)CCCNC(=N)N` [R8–5 k] (H-RRRRRRRR[βAla]AHPF-OMe; N-terminus assumed), the results for the “reduction of cell proliferation” value in assay [2] and in assay [4] were 50–60% and about 60%, respectively. Besides, the anti-proliferative activity entry in assay [3] was “less than 20%”. Besides, the “cells within G1 phase” value in assay [5] is on record as 61.2%.
Usually Kd stands for the constant that tells how readily two partners part at equilibrium. For “Methyl N2-(acetyl-L-alanyl)-N6-((benzyloxy)carbonyl)-L-lysyl-L-prolyl-L-phenylalaninate (5 i) (peptide)”, the Kd was found to be 70.2 µM in assay [6] and 28.2 µM in assay [7].
Regarding “Methyl N2-(acetyl-L-alanyl)-Nω-((4-methoxy-2,3,6-trimethylphenyl)sulfonyl)-L-arginyl-L-prolyl-L-phenylalaninate (5 c) (peptide)”, the Kd in assay [6] turned out to be 53.6 µM.
Turning to “Methyl N‐(acetyl‐L‐alanyl)‐O‐benzyl‐L‐seryl‐L‐prolyl‐L‐phenylalaninate [5 g]”, the “binding to Pin1 (in words)” value in assay [1] was “very little or no binding affinity”.
In assay [6], “Methyl acetyl-L-alanyl-L-lysyl-L-prolyl-L-phenylalaninate (5 j) (peptide)” showed a Kd of 22.4 µM. That is a double-digit micromolar value.
Consider “Methyl acetyl‐L‐alanyl‐L‐lysyl‐D‐prolyl‐L‐phenylalaninate [5 p]”, for which the “binding to Pin1 (in words)” value in assay [1] was “abrogates the interaction”.
“tert‐Butyl (S)‐4‐((S)‐2‐acetamidopropanamido)‐5‐((S)‐2‐(((R)‐1‐methoxy‐1‐oxo‐3‐phenylpropan‐2‐yl)carbamoyl)pyrrolidin‐1‐yl)‐5‐oxopentanoate [5 e]”: in assay [1], the “binding to Pin1 (in words)” value is on record as “very little or no binding affinity”. The “binding to Pin4 (in words)” value in assay [8] was “micromolar range”.

B1: Methyl acetyl-L-alanyl-L-seryl-L-prolyl-L-phenylalaninate (5 h) (peptide)
peptide: Ac-ASPF-OMe
SMILES: COC(=O)[C@H](Cc1ccccc1)NC(=O)[C@@H]1CCCN1C(=O)[C@H](CO)NC(=O)[C@H](C)NC(C)=O
Take B1: the Kd in assay [6] stood at 4.5 µM.

B2: Methyl acetyl-L-alanyl-L-valyl-L-prolyl-L-phenylalaninate (5 b) (peptide)
peptide: Ac-AVPF-OMe
SMILES: COC(=O)[C@H](Cc1ccccc1)NC(=O)[C@@H]1CCCN1C(=O)[C@@H](NC(=O)[C@H](C)NC(C)=O)C(C)C
In turn, B2 displayed a Kd in assay [6] of 6.11 µM. This Kd and that of the molecule before are within 1.5-fold of each other.

B3: Methyl acetyl-L-alanylglycyl-L-prolyl-L-phenylalaninate (5 a) (peptide)
peptide: Ac-AGPF-OMe
SMILES: COC(=O)[C@H](Cc1ccccc1)NC(=O)[C@@H]1CCCN1C(=O)CNC(=O)[C@H](C)NC(C)=O
B3 displayed a Kd in assay [6] of 6.09 µM.

B4: Methyl acetyl-L-alanyl-L-glutaminyl-L-prolyl-L-phenylalaninate (5 m) (peptide)
peptide: Ac-AQPF-OMe
SMILES: COC(=O)[C@H](Cc1ccccc1)NC(=O)[C@@H]1CCCN1C(=O)[C@H](CCC(N)=O)NC(=O)[C@H](C)NC(C)=O
Molecule B4 yielded a dissociation constant (Kd) in assay [6] of 62.5 µM.

B5: Methyl acetyl-L-alanyl-L-arginyl-L-prolyl-L-phenylalaninate (5 d) (peptide)
peptide: Ac-ARPF-OMe
Turning to B5, the Kd in assay [6] is 30.5 µM.

B6: Methyl acetyl-L-alanyl-L-methionyl-L-prolyl-L-phenylalaninate (5 l) (peptide)
peptide: Ac-AMPF-OMe
SMILES: COC(=O)[C@H](Cc1ccccc1)NC(=O)[C@@H]1CCCN1C(=O)[C@H](CCSC)NC(=O)[C@H](C)NC(C)=O
On to B6, for which, in assay [6], the Kd was determined as 14.1 µM.

B7: (S)-4-((R)-2-Acetamidopropanamido)-5-((S)-2-(((S)-1-methoxy-1-oxo-3-phenylpropan-2-yl)carbamoyl)pyrrolidin-1-yl)-5-oxopentanoic acid (5 f) (peptide)
peptide: Ac-[dA]EPF-OMe
In the case of B7, the dissociation constant Kd in assay [7] was 18.6 µM.

B8: Methyl acetyl-L-alanyl-L-histidyl-L-prolyl-L-phenylalaninate (5 k) (peptide)
peptide: Ac-AHPF-OMe
SMILES: COC(=O)[C@H](Cc1ccccc1)NC(=O)[C@@H]1CCCN1C(=O)[C@H](Cc1c[nH]cn1)NC(=O)[C@H](C)NC(C)=O
For the molecule B8, the equilibrium dissociation constant (Kd) in assay [7] was found to be 5.7 µM.
